Source: PubChem
TRAIL sens C8 – sensitizes caspase-8 expressing cells to TRAIL; AID 624354; inhibition (viability loss, TRAIL sensitization), % at 10 µM; hit rate 1% among 360,000; NB7+C8 cells + TRAIL, ATPlite viability luminescence;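 active means compounds causing at least 50% loss of cell viability in the single-dose screen, relative to plate controls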
iPSC survival up – increases survival of single human iPS cells. hiPSC single-cell survival, ATPlite luminescence; 100% = ROCK inhibitor wells, 0% = DMSO. survival enhancement, % at 20 µM. hit rate 0.044% among 360,000. AID 602274; in the data active means survival enhancement above about 18%;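 further: cells exposed to compounds for 16 hours before the ATP read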
FLuc inh counter – counter-screen for luciferase assay inhibitors: firefly luciferase inhibition; P08659; ATPLite firefly luciferase biochemical luminescence, 10 min; inhibition, % at 10 µM; hit rate 1.5% among 200,000; AID 1006;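 active means inhibition above about 50% when tested at 10 µM, limit read from the data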
Target sequence (P08659 whole entry, looked up): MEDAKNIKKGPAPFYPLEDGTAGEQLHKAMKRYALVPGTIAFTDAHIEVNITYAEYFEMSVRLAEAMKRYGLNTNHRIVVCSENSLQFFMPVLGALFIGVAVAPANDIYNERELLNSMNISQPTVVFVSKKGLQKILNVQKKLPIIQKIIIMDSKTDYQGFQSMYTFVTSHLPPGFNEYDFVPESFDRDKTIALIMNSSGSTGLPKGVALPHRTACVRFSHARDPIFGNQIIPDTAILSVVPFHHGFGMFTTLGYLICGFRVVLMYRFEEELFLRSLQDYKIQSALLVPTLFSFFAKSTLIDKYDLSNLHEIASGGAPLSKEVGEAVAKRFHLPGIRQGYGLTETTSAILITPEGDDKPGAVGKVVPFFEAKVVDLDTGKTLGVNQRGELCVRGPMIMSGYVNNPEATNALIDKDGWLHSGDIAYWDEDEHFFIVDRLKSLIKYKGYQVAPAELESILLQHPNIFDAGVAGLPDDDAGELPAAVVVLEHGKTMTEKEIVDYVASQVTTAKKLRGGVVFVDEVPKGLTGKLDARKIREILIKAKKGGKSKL
FLuc stim CS – firefly luciferase counter-screen for stimulation assays. P08659. ATPlite luciferase biochemical, luminescence, 10 min; 0 = ATP-free wells, 1 = DMSO control. activation factor at 10 µM. 200,000 tested, under 10 active. AID 1027;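 active means luciferase activation factor, scaled between plate controls, of at least 2 with compound at 10 µM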
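test system = cell-free luciferase reagent | medium = PBS as buffer for the ATP substrate | dosing = test compounds dosed from 2 mM stocks in 100% DMSO | incubation = 10 min at ambient temperature | detection = luminescence measurement of luciferase light output | benchmarks = low control with PBS replacing ATP, high control enzyme plus ATP without compound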
PPC-1+TRAIL kill – compounds killing PPC-1 cancer cells with TRAIL present (potentiator screen, no TRAIL-free arm). AID 1443. PPC-1 cells + TRAIL, ATPLite viability luminescence. hit rate 0.41% among 220,000. cell killing (% activity), % at 4 µM or 5 µM;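 active means cell killing above 50% in the first pass at 4 µM, then a duplicate retest at 5 µM averaging 50% or more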
MIN6 prolif-1 – induces beta-cell replication in MIN6 cells. MIN6 cells proliferation, ATPlite luminescence, 48 h; cells starved in 0.2% serum; 100% = growth in 10% serum. proliferation, % at 10 µM. hit rate 0.29% among 330,000. AID 2380;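 active means compounds whose signal lies at least 3.5 SD above the mean of all wells on their plate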
MIN6 prolif-2 – confirmation of inducers of beta-cell replication in MIN6 cells | proliferation increase, % at 50 µM | shares compounds with MIN6 prolif-1 | 920 tested, under 10 active | MIN6 beta-cell proliferation, ATPlite luminescence, 48 h; cells kept in 0.2% serum; scaled between 0.2% and 10% serum;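 active means proliferation increase above 40% at any of the four tested concentrations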
A number is an active result. Hits are enriched below; roughly 1.8% of the tested compounds scored in any of these assays.

Results for CSc1sccc1/C=C(/C#N)C(=O)c1ccco1 ?
TRAIL sens C8: inactive; iPSC survival up: inactive; MIN6 prolif-1: inactive

What do the screens show for `CCc1ccc(NC(=O)C2=CC=CN3CCS(=O)(=O)N=C23)cc1`?
TRAIL sens C8: inactive; iPSC survival up: inactive; MIN6 prolif-1: 11; MIN6 prolif-2: inactive

How did CN(C)c1ccc(C(=S)N2CCOCC2)cc1 do in these assays?
TRAIL sens C8: inactive; iPSC survival up: inactive; FLuc inh counter: inactive; FLuc stim CS: inactive; PPC-1+TRAIL kill: inactive; MIN6 prolif-1: 9.0; MIN6 prolif-2: inactive

How did CCCN1Cc2cccc(C(=O)NCCc3ccccc3)c2C1=O do in these assays?
TRAIL sens C8: inactive; iPSC survival up: inactive; MIN6 prolif-1: 11; MIN6 prolif-2: inactive

What do the screens show for `Cc1ccc(CNc2ncnc(N)c2[N+](=O)[O-])cc1`?
TRAIL sens C8: inactive; iPSC survival up: inactive; FLuc inh counter: inactive; FLuc stim CS: inactive; PPC-1+TRAIL kill: inactive; MIN6 prolif-1: 7.8; MIN6 prolif-2: inactive

How did Cc1ccc(-c2cnc3c(c2)C(=O)N([C@H](C)CO)C[C@H](C)[C@@H](CN(C)Cc2ccccc2F)O3)cc1 do in these assays?
TRAIL sens C8: inactive; iPSC survival up: inactive

What do the screens show for `Cc1cc(NC(=O)NC(=O)c2ccccc2NC(=O)CN)ccc1Oc1ncc(Br)cn1`?
TRAIL sens C8: inactive; iPSC survival up: inactive

How did c1cn2c(Nc3ccc4c(c3)OCCO4)c(-c3ccc(N4CCOCC4)cc3)nc2cn1 do in these assays?
TRAIL sens C8: inactive; iPSC survival up: inactive; PPC-1+TRAIL kill: inactive; MIN6 prolif-1: inactive

What do the screens show for `Cc1ccccc1C(=O)N1CCN(c2ccc(NC(=O)c3ccc4c(c3)OCCO4)cc2)CC1`?
TRAIL sens C8: inactive; iPSC survival up: inactive; MIN6 prolif-1: inactive

How did CC1CC(C)CN(C(=O)c2cc(S(=O)(=O)N3CCCCC3)ccc2Cl)C1 (centres undefined) do in these assays?
TRAIL sens C8: inactive; iPSC survival up: inactive; MIN6 prolif-1: 14; MIN6 prolif-2: inactive

What do the screens show for `CC(NCc1ccccc1)C1COc2ccccc2O1` (centres undefined)?
TRAIL sens C8: inactive; iPSC survival up: inactive; FLuc inh counter: inactive; FLuc stim CS: inactive; PPC-1+TRAIL kill: inactive; MIN6 prolif-1: 5.5; MIN6 prolif-2: inactive

What do the screens show for `O=C(COc1ccc(S(=O)(=O)NC2CCCCC2)cc1)NC1CCCC1`?
TRAIL sens C8: inactive; iPSC survival up: inactive; FLuc inh counter: inactive; FLuc stim CS: inactive; PPC-1+TRAIL kill: inactive; MIN6 prolif-1: inactive

How did COc1ccc(-c2cn[nH]c2-c2ccc(OC)cc2O)cc1 do in these assays?
TRAIL sens C8: inactive; iPSC survival up: inactive; MIN6 prolif-1: 9.3; MIN6 prolif-2: inactive

How did O=c1[nH]c(CSc2nnc3ccccn23)nc2cc(C(F)(F)F)ccc12 do in these assays?
FLuc inh counter: inactive; FLuc stim CS: inactive; PPC-1+TRAIL kill: inactive; MIN6 prolif-1: inactive

What do the screens show for `CCC(=O)N1N=C(c2ccccc2)CC1c1ccc([N+](=O)[O-])cc1` (centres undefined)?
TRAIL sens C8: inactive; iPSC survival up: inactive; FLuc inh counter: inactive; FLuc stim CS: inactive; PPC-1+TRAIL kill: inactive; MIN6 prolif-1: 7.3; MIN6 prolif-2: inactive

Results for Cc1nc(N)c(C#N)c(-c2ccc3c(c2)OCO3)c1C ?
TRAIL sens C8: inactive; iPSC survival up: inactive; MIN6 prolif-1: 5.3; MIN6 prolif-2: inactive

What do the screens show for `O=C(Nc1ccc(S(=O)(=O)O)cc1)c1ccc2c(c1)S(=O)(=O)c1ccccc1C2=O`?
TRAIL sens C8: inactive; iPSC survival up: inactive; MIN6 prolif-1: 14; MIN6 prolif-2: inactive

What do the screens show for `CCC(O)(C(=O)Nc1ccccc1C(F)(F)F)c1ccccc1OC` (centres undefined)?
TRAIL sens C8: inactive; iPSC survival up: inactive; MIN6 prolif-1: inactive

Results for COc1nc(N/N=C/c2ccc(C)cc2)nc(N2CCCCC2)n1 ?
TRAIL sens C8: inactive; iPSC survival up: inactive; FLuc inh counter: inactive; FLuc stim CS: inactive; PPC-1+TRAIL kill: inactive; MIN6 prolif-1: 7.4; MIN6 prolif-2: inactive

What do the screens show for `CS(=O)(=O)c1ccc(Cl)c(NC(=O)CN2CCN(C(=O)c3cccs3)CC2)c1`?
TRAIL sens C8: inactive; iPSC survival up: inactive; MIN6 prolif-1: inactive

Results for CN(C)c1ncccc1-c1nc2ccccc2s1 ?
TRAIL sens C8: inactive; iPSC survival up: inactive; FLuc inh counter: inactive; FLuc stim CS: inactive; PPC-1+TRAIL kill: inactive; MIN6 prolif-1: inactive

How did Cc1ccc(S(=O)(=O)N(CC(O)CN2C(=O)NC(C)(C)C2=O)c2ccccc2)cc1 (centres undefined) do in these assays?
TRAIL sens C8: inactive; iPSC survival up: inactive; FLuc inh counter: inactive; FLuc stim CS: inactive; PPC-1+TRAIL kill: inactive; MIN6 prolif-1: 8.8; MIN6 prolif-2: inactive

How did Cc1c(C(=O)N2CCc3ccccc3C2)sc2nc(-c3ccccc3)cn12 do in these assays?
TRAIL sens C8: inactive; iPSC survival up: inactive; FLuc inh counter: inactive; FLuc stim CS: inactive; PPC-1+TRAIL kill: inactive; MIN6 prolif-1: inactive

Results for COc1ccc2nc(N=NC3=C(O)CC(C)(C)CC3=O)sc2c1 ?
TRAIL sens C8: inactive; iPSC survival up: inactive; FLuc inh counter: inactive; FLuc stim CS: inactive; PPC-1+TRAIL kill: inactive; MIN6 prolif-1: inactive

Results for Clc1ccc(-c2cnc3ccccc3n2)cc1 ?
TRAIL sens C8: inactive; iPSC survival up: inactive; FLuc inh counter: inactive; FLuc stim CS: inactive; PPC-1+TRAIL kill: inactive; MIN6 prolif-1: 5.4; MIN6 prolif-2: inactive

How did CCOC(=O)CNC(=O)CSc1nnc(SCC(=O)NCC(=O)OCC)s1 do in these assays?
TRAIL sens C8: inactive; iPSC survival up: inactive; FLuc inh counter: inactive; FLuc stim CS: inactive; PPC-1+TRAIL kill: inactive; MIN6 prolif-1: inactive

How did Cc1nc(SCC(=O)NCc2ccc3c(c2)OCO3)nc(C)c1C do in these assays?
TRAIL sens C8: inactive; iPSC survival up: inactive; MIN6 prolif-1: inactive

What do the screens show for `CN(Cc1cccs1)C(=O)COc1cccc2c1OC(C)(C)C2`?
TRAIL sens C8: inactive; iPSC survival up: inactive; MIN6 prolif-1: 9.9; MIN6 prolif-2: inactive

Results for COc1ccc(NS(=O)(=O)c2cccc(C(=O)NNC(=O)CNC(=O)c3cccc(C)c3)c2)cc1 ?
TRAIL sens C8: inactive; iPSC survival up: inactive; MIN6 prolif-1: 9.7; MIN6 prolif-2: inactive

Results for CCC(CNC(=O)c1c(C)nn(-c2ccccc2)c1Cl)c1ccccc1 (centres undefined) ?
TRAIL sens C8: inactive; iPSC survival up: inactive; MIN6 prolif-1: inactive

What do the screens show for `Cc1oc2ccc(O)cc2c1C(=O)c1ccc(F)cc1`?
TRAIL sens C8: inactive; iPSC survival up: inactive; MIN6 prolif-1: 15; MIN6 prolif-2: inactive
